Columns and labels:
[1] = AUC (0 to 72 hrs) in Wistar rat plasma at 10 mg/kg, po by HPLC analysis; format: ADME, organism-based; set-up: time < 72 hr, dose 10 mg/kg, route oral
Procedure, shortened: (§1)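 Male Wistar rats (180 ± 20 g, n = 6 per group) got one oral dose. Heparinized blood was taken by retro-orbital puncture before dosing and at 0.5–72 h. Plasma was spun at 4000 × g, 4 °C, 10 min, spiked with internal standard and protein-precipitated with acetonitrile. Analysis was reverse-phase C18 HPLC (0.02 mol/L KH2PO4 55%/acetonitrile 45%, 1.0 mL/min). Calibration used 0.1–10 µg/mL, peak-height ratio, weighting concentration^-2.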

[2] = AUC (0 to 72 hrs) in Wistar rat plasma at 15 mg/kg, po by HPLC analysis; format: ADME, organism-based; set-up: dose 15 mg/kg, time < 72 hr, route oral; procedure, shortened: as §1
[3] = AUC (0 to infinity) in Wistar rat plasma at 10 mg/kg, po by HPLC analysis; format: ADME, organism-based; set-up: dose 10 mg/kg, route oral, time infinity; procedure, shortened: as §1
[4] = AUC (0 to infinity) in Wistar rat plasma at 15 mg/kg, po by HPLC analysis; format: ADME, organism-based; set-up: dose 15 mg/kg, route oral, time infinity; procedure, shortened: as §1
[5] = MRT (0 to 72 hrs) in Wistar rat plasma at 10 mg/kg, po by HPLC analysis; format: ADME, organism-based
Procedure, shortened: (§2)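 Male Wistar rats (180 ± 20 g), 6 per dose group, each given a single oral dose. Blood was drawn by retro-orbital puncture into heparin at predose and at 0.5, 1, 2, 4, 6, 8, 12, 24, 48 and 72 h, then spun at 4000 × g and 4 °C. Plasma with internal standard was acetonitrile-precipitated, filtered and run on reverse-phase C18 HPLC (0.02 mol/L KH2PO4 55% / acetonitrile 45%, 1.0 mL/min). Calibration standards were 0.1–10 µg/mL, fitted by peak-height ratio with 1/conc² weighting.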

[6] = MRT (0 to 72 hrs) in Wistar rat plasma at 30 mg/kg, po by HPLC analysis; format: ADME, organism-based; procedure, shortened: as §2
[7] = MRT (0 to infinity) in Wistar rat plasma at 30 mg/kg, po by HPLC analysis; format: ADME, organism-based; procedure, shortened: as §2
[8] = Tmax in Wistar rat plasma at 15 mg/kg, po by HPLC analysis; format: ADME, organism-based; procedure, shortened: as §2
[9] = Tmax in Wistar rat plasma at 30 mg/kg, po by HPLC analysis; format: ADME, organism-based; procedure, shortened: as §2
[10] = AUC (0 to 72 hrs) in Wistar rat Heart at 10 mg/kg, po by HPLC analysis; format: ADME, organism-based; set-up: time < 72 hr, dose 10 mg/kg, route oral
Procedure, shortened: (§3)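 Wistar rats (180 ± 20 g) were dosed orally at 10, 15 or 30 mg/kg. Heart, liver, spleen, lung, kidney and brain were collected at 0–72 h (n = 6 per point). Tissue was rinsed, blotted and homogenized in saline (0.25 g/1 mL), then spun at 10,000 × g. Supernatant was methanol-extracted, dried under nitrogen at 50 °C, reconstituted in methanol and run on C18 HPLC (acetonitrile 60%/water 40%, 1.0 mL/min).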

[11] = MRT (0 to 72 hrs) in Wistar rat Heart at 10 mg/kg, po by HPLC analysis; format: ADME, organism-based
Procedure, shortened: (§4)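 Tissue distribution in male Wistar rats given oral 10, 15 or 30 mg/kg; heart, liver, spleen, lung, kidney and brain collected predose and 0.5–72 h post-dose (n = 6 per time). Tissue rinsed in saline, homogenised 0.25 g/1 mL saline, methanol extraction, dried under nitrogen, reconstituted in methanol. Analysis by reverse-phase C18 HPLC, acetonitrile/water 60:40, 1.0 mL/min, ambient temperature.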

[12] = AUC (0 to infinity) in Wistar rat liver at 30 mg/kg, po by HPLC analysis; format: ADME, organism-based; set-up: dose 30 mg/kg, time infinity, route oral; procedure, shortened: as §3
[13] = MRT (0 to infinity) in Wistar rat liver at 10 mg/kg, po by HPLC analysis; format: ADME, organism-based
Procedure, shortened: (§5)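 Male Wistar rats (180 ± 20 g) received a single oral dose of 10, 15 or 30 mg/kg. Tissues were collected at 0, 0.5, 1, 2, 4, 6, 8, 12, 24, 48 and 72 h (n = 6 per point). Samples of 0.25 g were rinsed, then homogenized in saline (0.25 g/1 mL) and centrifuged at 10,000 × g. Supernatant was methanol-extracted, dried under nitrogen at 50 °C and reconstituted in methanol. Analysis was by C18 HPLC (acetonitrile 60% / water 40%, 1.0 mL/min).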

[14] = MRT (0 to infinity) in Wistar rat liver at 15 mg/kg, po by HPLC analysis; format: ADME, organism-based; procedure, shortened: as §5
[15] = Tmax in Wistar rat liver at 30 mg/kg, po by HPLC analysis; format: ADME, organism-based; procedure, shortened: as §5
[16] = AUC (0 to 72 hrs) in Wistar rat spleen at 15 mg/kg, po by HPLC analysis; format: ADME, organism-based; set-up: dose 15 mg/kg, time < 72 hr, route oral; procedure, shortened: as §3
[17] = MRT (0 to infinity) in Wistar rat spleen at 10 mg/kg, po by HPLC analysis; format: ADME, organism-based; procedure, shortened: as §5
[18] = Tmax in Wistar rat spleen at 15 mg/kg, po by HPLC analysis; format: ADME, organism-based
[19] = Cmax in Wistar rat spleen at 30 mg/kg, po by HPLC analysis; format: ADME, organism-based; set-up: dose 30 mg/kg, route oral; procedure, shortened: as §4
[20] = AUC (0 to 72 hrs) in Wistar rat lung at 10 mg/kg, po by HPLC analysis; format: ADME, organism-based; set-up: time < 72 hr, dose 10 mg/kg, route oral; procedure, shortened: as §3
[21] = AUC (0 to 72 hrs) in Wistar rat lung at 15 mg/kg, po by HPLC analysis; format: ADME, organism-based; set-up: dose 15 mg/kg, time < 72 hr, route oral; procedure, shortened: as §3
[22] = AUC (0 to 72 hrs) in Wistar rat lung at 30 mg/kg, po by HPLC analysis; format: ADME, organism-based; set-up: time < 72 hr, dose 30 mg/kg, route oral; procedure, shortened: as §3
[23] = AUC (0 to infinity) in Wistar rat lung at 15 mg/kg, po by HPLC analysis; format: ADME, organism-based; set-up: dose 15 mg/kg, route oral, time infinity; procedure, shortened: as §3
[24] = MRT (0 to infinity) in Wistar rat lung at 15 mg/kg, po by HPLC analysis; format: ADME, organism-based; procedure, shortened: as §5
[25] = Half life in Wistar rat lung at 10 mg/kg, po by HPLC analysis; format: ADME, organism-based; procedure, shortened: as §4
[26] = Cmax in Wistar rat lung at 15 mg/kg, po by HPLC analysis; format: ADME, organism-based; set-up: dose 15 mg/kg, route oral; procedure, shortened: as §4
[27] = AUC (0 to 72 hrs) in Wistar rat kidney at 30 mg/kg, po by HPLC analysis; format: ADME, organism-based; set-up: time < 72 hr, dose 30 mg/kg, route oral; procedure, shortened: as §3
[28] = MRT (0 to infinity) in Wistar rat kidney at 15 mg/kg, po by HPLC analysis; format: ADME, organism-based; procedure, shortened: as §5
[29] = Tmax in Wistar rat kidney at 30 mg/kg, po by HPLC analysis; format: ADME, organism-based; procedure, shortened: as §5
[30] = Cmax in Wistar rat kidney at 10 mg/kg, po by HPLC analysis; format: ADME, organism-based; set-up: dose 10 mg/kg, route oral; procedure, shortened: as §4
[31] = MRT (0 to infinity) in Wistar rat brain at 15 mg/kg, po by HPLC analysis; format: ADME, organism-based; procedure, shortened: as §5
[32] = MRT (0 to infinity) in Wistar rat brain at 30 mg/kg, po by HPLC analysis; format: ADME, organism-based; procedure, shortened: as §5
[33] = Half life in Wistar rat brain at 15 mg/kg, po by HPLC analysis; format: ADME, organism-based; procedure, shortened: as §4
[34] = Cmax in Wistar rat brain at 10 mg/kg, po by HPLC analysis; format: ADME, organism-based; set-up: dose 10 mg/kg, route oral; procedure, shortened: as §3
[35] = Toxicity in ICR mouse assessed as mortality at 1200 mg/kg, ig after 2 weeks; format: organism-based; conditions: in vivo, po
[36] = test system: Mus musculus; assay: Toxicity in ICR mouse assessed as untoward reaction at 1200 mg/kg, po after 2 weeks; format: organism-based; conditions: in vivo, 336 h

CCCCC1=NC2(CCCC2)C(=O)N1Cc1ccc2c(ccn2-c2ccccc2-c2nnn[nH]2)c1
AUC(0-t) at 72 h [1]: 6110 ng·h/mL | AUC(0-t) at 72 h [2]: 26500 ng·h/mL | AUC(0-inf) [3]: 6690 ng·h/mL | AUC(0-inf) [4]: 26100 ng·h/mL | MRT last [5]: 7.87 h | MRT last [6]: 12.9 h | MRT inf [7]: 16.1 h | Tmax [8]: 4.33 h | Tmax [9]: 5 h | AUC(0-t) at 72 h [10]: 825 ng·h/mL | MRT last [11]: 7.68 h | AUC(0-inf) [12]: 15600 ng·h/mL | MRT inf [13]: 3.58 h | MRT inf [14]: 4.77 h | Tmax [15]: 4 h | AUC(0-t) at 72 h [16]: 11900 ng·h/mL | MRT inf [17]: 30.4 h | Tmax [18]: 1.5 h | Cmax [19]: 1880 ng/mL | AUC(0-t) at 72 h [20]: 745 ng·h/mL | AUC(0-t) at 72 h [21]: 1350 ng·h/mL | AUC(0-t) at 72 h [22]: 2360 ng·h/mL | AUC(0-inf) [23]: 1350 ng·h/mL | MRT inf [24]: 3.64 h | half-life [25]: 3.04 h | Cmax [26]: 369 ng/mL | AUC(0-t) at 72 h [27]: 22400 ng·h/mL | MRT inf [28]: 29.4 h | Tmax [29]: 2 h | Cmax [30]: 180 ng/mL | MRT inf [31]: 11.6 h | MRT inf [32]: 9.02 h | half-life [33]: 2.59 h | Cmax [34]: 37.2 ng/mL | mortality at 336 h [35]: 0% | Activity [36]: Non-Toxic

Reference: ChEMBL document CHEMBL3872205, “Design, synthesis and evaluation of novel potent angiotensin II receptor 1 antagonists” (Eur J Med Chem, 2016)
